Series [1] deals with Rattus norvegicus. The experiment in a line: Antiarthritic effect in Lewis rat adjuvant-induced arthritis model spleen adherent cells restimulated with sonicated Mtb post isolation assessed as reduction in IL6 production at 200 ug, ip starting from arthritis onset and continued uninterrupted until study end by cytokine multiplex assay. Type of series: functional, organism-based. In a few lines:
(§1)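 Mtb-immunized male Lewis rats were dosed 200 μg/rat i.p. daily from arthritis onset (vehicle: 1.2% DMSO/PBS). Spleen adherent cells were prepared on d 18, plated at 1.5 × 10^6/well in 2% FBS medium and restimulated with sonicated Mtb (10 μg/ml) for 24 h. Supernatant chemokines and cytokines were measured by Luminex multiplex. Mean ± SD of triplicates from 4–5 rats.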

For series [2], the system named is Rattus norvegicus. The experiment in a line: Antiarthritic effect in Lewis rat adjuvant-induced arthritis model serum assessed as reduction in TNFalpha production at 200 ug, ip starting from arthritis onset and continued uninterrupted until study end by cytokine multiplex assay. The class given is functional, organism-based. In a few lines: (§2)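 Arthritic Lewis rats (Mtb 1.5 mg s.c. in mineral oil) were given 200 μg/rat i.p. daily from onset until the day before harvest; controls received DMSO/PBS vehicle. On d 18, blood was taken by cardiac puncture after euthanasia and serum stored at −80 °C. Serum pooled from 4 rats was assayed in triplicate by multiplex.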

The species entered for series [3] is Rattus norvegicus. Description: Antiarthritic effect in sonicated Mtb-stimulated spleen adherent cells isolated from Lewis rat adjuvant-induced arthritis model assessed as reduction in MCP1 production pre-incubated with compound for 30 mins before stimulation with sonicated-Mtb for 48 hrs by multiplex assay. The class given is functional, tissue-based.
For series [4], the system named is Rattus norvegicus. Description: Toxicity in Lewis rat adjuvant-induced arthritis model serum assessed as increase in MCP1 production at 200 ug, ip starting from arthritis onset and continued uninterrupted until study end by cytokine multiplex assay. Type of series: organism-based. The conditions noted are these: in vivo. In short, it runs like this:
as §2

The subject of series [5] is Rattus norvegicus. Description: Antiarthritic effect in Lewis rat adjuvant-induced arthritis model lymph node cells restimulated with sonicated Mtb post isolation assessed as reduction in IL6 production at 200 ug, ip starting from arthritis onset and continued uninterrupted until study end by cytokine multiplex assay. The class given is functional, organism-based. In a few lines: (§3)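 Male Lewis rats were immunized s.c. with heat-killed Mtb H37Ra (1.5 mg/rat) in mineral oil. From arthritis onset they received 200 μg/rat i.p. daily (DMSO stock diluted in PBS); controls got 1.2% DMSO in PBS. On d 18, draining lymph node or synovial-infiltrating cells were cultured at 1.5 × 10^6/well in 2% FBS medium ± sonicated Mtb (10 μg/ml) for 24 h. Supernatants were analysed by multiplex.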

Series [6] relates to Rattus norvegicus. Description: Antiarthritic effect in Lewis rat adjuvant-induced arthritis model lymph node cells restimulated with sonicated Mtb post isolation assessed as reduction in MIP-1alpha production at 200 ug, ip starting from arthritis onset and continued uninterrupted until study end by cytokine multiplex assay. The class given is functional, organism-based. In a few lines:
as §3

The subject of series [7] is Rattus norvegicus. The experiment in a line: Antiarthritic effect in Lewis rat adjuvant-induced arthritis model serum assessed as reduction in GRO/KC production at 200 ug, ip starting from arthritis onset and continued uninterrupted until study end by cytokine multiplex assay. Type of series: functional, organism-based. In a few lines:
as §2

In series [8] the test system is Rattus norvegicus. Description: Antiarthritic effect in Lewis rat adjuvant-induced arthritis model synovial infiltrating cells restimulated with sonicated Mtb post isolation assessed as reduction in GRO/KC production at 200 ug, ip starting from arthritis onset and continued uninterrupted until study end by cytokine multiplex assay. The class given is functional, organism-based. In a few lines: as §3

Series [9] has as its system Rattus norvegicus. The experiment in a line: Antiarthritic effect in Lewis rat adjuvant-induced arthritis model spleen adherent cells restimulated with sonicated Mtb post isolation assessed as reduction in CCR3 expression at 200 ug, ip starting from arthritis onset and continued uninterrupted until study end by qPCR. Type of series: functional, organism-based. In a few lines:
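From onset of Mtb-induced arthritis, rats received 200 μg/rat i.p. daily or vehicle. Spleen adherent cells harvested on d 18 (1.5–2.0 × 10^6 cells/well) were cultured in medium or with sonicated Mtb (10 μg/ml) for 24 h. Receptor mRNA was quantified by qPCR after TRIzol RNA isolation and cDNA synthesis, normalized to HGPRT and reported as relative message.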
Background: Quantitative PCR measures a nucleic acid by following its amplification.

Series [10] deals with Rattus norvegicus. Description: Antiarthritic effect in Lewis rat adjuvant-induced arthritis model lymph node cells restimulated with sonicated Mtb post isolation assessed as reduction in GRO/KC production at 200 ug, ip starting from arthritis onset and continued uninterrupted until study end by cytokine multiplex assay. Type of series: functional, organism-based. In short, it runs like this: as §3

A short description of series [11]: Increase in CCR1 protein surface expression in sonicated Mtb-stimulated spleen adherent cells isolated Inhibition of cell migration of RANTES-stimulated spleen adherent cells isolated from Lewis rat adjuvant-induced arthritis model at 0. 3 uM by Transwell cell migration assay. Type of series: functional. In a few lines: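 Transwell assay with 8-μm polycarbonate inserts. Spleen adherent cells (1 × 10^6) from arthritic rats were placed in the upper chamber; the lower chamber held serum-free RPMI with RANTES (50 ng/ml) ± compound (0.1, 0.3 μM). Cells migrated 24 h at 37 °C, 5% CO2. Lower-surface cells were fixed in 4% formaldehyde, DAPI-stained, imaged at 10× and counted by image analysis. RANTES alone was set as 100%.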

Series [12] concerns Rattus norvegicus. The experiment in a line: Antiarthritic effect in Lewis rat adjuvant-induced arthritis model lymph node cells restimulated with sonicated Mtb post isolation assessed as reduction in TNFalpha production at 200 ug, ip starting from arthritis onset and continued uninterrupted until study end by cytokine multiplex assay. The class given is functional, organism-based. In a few lines: as §3

The subject of series [13] is Rattus norvegicus. The experiment in a line: Antiarthritic effect in Lewis rat adjuvant-induced arthritis model lymph node cells restimulated with sonicated Mtb post isolation assessed as reduction in MCP1 production at 200 ug, ip starting from arthritis onset and continued uninterrupted until study end by cytokine multiplex assay. Type of series: functional, organism-based. In a few lines:
as §3

In series [14] the test system is Rattus norvegicus. Description: Antiarthritic effect in Lewis rat adjuvant-induced arthritis model synovial infiltrating cells restimulated with sonicated Mtb post isolation assessed as reduction in IL-1beta production at 200 ug, ip starting from arthritis onset and continued uninterrupted until study end by cytokine multiplex assay. Type of series: functional, organism-based. In short, it runs like this: as §3

The test system of series [15] is Rattus norvegicus. The experiment in a line: Antiarthritic effect in Lewis rat adjuvant-induced arthritis model spleen adherent cells restimulated with sonicated Mtb post isolation assessed as reduction in GRO/KC production at 200 ug, ip starting from arthritis onset and continued uninterrupted until study end by cytokine multiplex assay. The class given is functional, organism-based. In a few lines:
as §1

For series [16], the system named is Rattus norvegicus. Description: Antiarthritic effect in Lewis rat adjuvant-induced arthritis model synovial infiltrating cells restimulated with sonicated Mtb post isolation assessed as reduction in MCP1 production at 200 ug, ip starting from arthritis onset and continued uninterrupted until study end by cytokine multiplex assay. The class given is functional, organism-based. In short, it runs like this:
as §3

The species named for series [17] is Rattus norvegicus. Description: Increase in CCR1 expression in sonicated Mtb-stimulated spleen adherent cells isolated from Lewis rat adjuvant-induced arthritis model pre-incubated with compound before stimulation with sonicated Mtb for 24 hrs by qPCR. Type of series: functional, tissue-based. In short, it runs like this:
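Spleen adherent cells (1.5–2.0 × 10^6 cells/well) came from an untreated arthritic Lewis rat. They were restimulated 24 h with sonicated Mtb (10 μg/ml) with or without compound at 0.1 and 0.3 μM. CCR1 mRNA was measured by qPCR, normalized to HPRT and expressed as relative message.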

The species entered for series [18] is Rattus norvegicus. The experiment in a line: Increase in CCR1 protein surface expression in sonicated Mtb-stimulated spleen adherent cells isolated from Lewis rat adjuvant-induced arthritis model pre-incubated with 0.1 to 0.3 uM compound before stimulation with sonicated Mtb for 24 hrs by flow cytometry. The class given is functional, tissue-based. In a few lines:
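Spleen adherent cells from arthritic rats were stimulated 24 h with sonicated Mtb in vitro, with or without compound. Cells were detached with TrypLE for 10 min, washed, and surface-stained 30 min with anti-CD11b/c PerCP-eFluor 710 and cross-reactive anti-human CCR1 Alexa Fluor 647. Cells were fixed in 1% formaldehyde and analysed by flow cytometry, with IgG2a/IgG2b isotype controls.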
For orientation: A flow cytometer gives signals particle by particle.

The species entered for series [19] is Rattus norvegicus. The experiment in a line: Antiarthritic effect in IL-1beta-stimulatedspleen adherent cells isolated from Lewis rat adjuvant-induced arthritis model assessed as reduction in TNFalpha production pre-incubated with compound for 30 mins before stimulation with IL-1beta for 48 hrs by multiplex assay. The conditions noted are these: Spleen. The class given is functional, tissue-based.

Activity calls are given as the source filed them. The calls are words filed in the database; no cut-off is given here.

Take `CC1=C(O)C(=O)C=C2C1=CC=C1[C@@]2(C)CC[C@@]2(C)[C@@H]3C[C@](C)(C(=O)O)CC[C@]3(C)CC[C@]12C` [CELASTROL]: the result in the series on Rattus norvegicus [1], in the series with Rattus norvegicus [5], in the series on Rattus norvegicus [6], with Rattus norvegicus [8], in the series on Rattus norvegicus [10] and in the series with Rattus norvegicus [12] was inactive. Besides, the outcome in the series with Rattus norvegicus [13], in the series with Rattus norvegicus [14] and with Rattus norvegicus [16] was inactive. The outcome in the series with Rattus norvegicus [2], with Rattus norvegicus [7], in the series on Rattus norvegicus [9], in the series with Rattus norvegicus [15] and in the series listed under Rattus norvegicus [18] was Active. The Activity entry in the series filed under Rattus norvegicus [3] is “Dose-dependent effect”; with Rattus norvegicus [4], “Toxic”; in the series filed under Rattus norvegicus [17] it was “Dose-dependent effect”; in the series listed under Rattus norvegicus [19], “Dose-dependent effect”. Also, the “inhibition (INH)” value in [11] came out at 63%.
